Reference: ChEMBL document CHEMBL1154676, “Synthetic mRNA splicing modulator compounds with in vivo antitumor activity” (J Med Chem, 2009)

What was measured:
K562 = test: Growth inhibition of human K562 cells by sulforhodamine B assay; format: functional
SK-MEL-2 = test: Cytotoxicity against human SK-MEL-2 cells after 72 hrs by XTT assay; format: functional, cell-based; settings: SK-MEL-2, 72 h
Procedure, shortened: (§1)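 Cells grown at 37 °C, 5% CO2; HFF in DMEM with 10% FBS, PrEC in prostate epithelial growth medium. Adherent lines seeded overnight, suspension lines same day; compounds diluted from DMSO stocks into media at various final concentrations, 72 h exposure. XTT reagent added 4 h, absorbance 490 nm (reference 690 nm). Growth as % of vehicle; IC50 from sigmoidal dose-response fit; mean ± SEM, three independent experiments.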

[1] = Cytotoxicity against human BT-12 cells after 72 hrs by XTT assay; format: functional, cell-based; settings: BT-12, 72 h; procedure, shortened: as §1
Mus musculus [2] = test: Toxicity in NOD/SCID mouse assessed as total bilirubin level at 5 to 50 mg/kg, iv and po for 5 days; format: organism-based; parameters: dose 5-50 mg/kg, route oral; settings: in vivo, 120 h
IGROV-1 = test: Growth inhibition of human IGROV1 cells by sulforhodamine B assay; format: functional
NCI/ADR-RES = test: Growth inhibition of human NCI/ADR-RES cells by sulforhodamine B assay; format: functional
Mus musculus [3] = test: Toxicity in NOD/SCID mouse assessed as creatinine level at 5 to 50 mg/kg, […] for 5 days; format: organism-based; parameters: dose 5-50 mg/kg; settings: in vivo, po, 120 h
MOLT-4 = test: Growth inhibition of human MOLT4 cells by sulforhodamine B assay; format: functional
[4] = Cytotoxicity against human NB1643 cells after 72 hrs by XTT assay; format: functional, cell-based; settings: NB-1643, 72 h; procedure, shortened: as §1
HCT-116 = test: Growth inhibition of human HCT116 cells by sulforhodamine B assay; format: functional
Mus musculus [5] = test: Toxicity in NOD/SCID mouse assessed as change in alkaline phosphatase level at 5 to 50 mg/kg, iv and po for 5 days; format: organism-based; parameters: dose 5-50 mg/kg, route oral; settings: in vivo, 120 h
ACHN = test: Growth inhibition of human ACHN cells by sulforhodamine B assay; format: functional
Mus musculus [6] = test: Toxicity in NOD/SCID mouse assessed as glucose at 5 to 50 mg/kg, […] for 5 days; format: organism-based; parameters: dose 5-50 mg/kg; settings: in vivo, po, 120 h
A498 = test: Growth inhibition of human A498 cells by sulforhodamine B assay; format: functional
Mus musculus [7] = test: Toxicity in NOD/SCID mouse transplanted with human JeKo1 cells assessed as fatalities at 5 to 50 mg/kg, iv and po for 5 days; format: organism-based; parameters: dose 5-50 mg/kg, route oral; settings: in vivo, 120 h
Mus musculus [8] = test: Toxicity in NOD/SCID mouse assessed as alanine aminotransferase level at 5 to 50 mg/kg, […] for 5 days; format: organism-based; parameters: dose 5-50 mg/kg, route oral; settings: in vivo, po, 120 h
TK-10 = test: Growth inhibition of human TK10 cells by sulforhodamine B assay; format: functional
OVCAR-8 = test: Growth inhibition of human OVCAR8 cells by sulforhodamine B assay; format: functional
MIA PaCa-2 = test: Cytotoxicity against human MIAPaCa2 cells after 72 hrs by XTT assay; format: functional, cell-based; settings: MIA PaCa-2, 72 h; procedure, shortened: as §1
MDA-MB-468 = test: Growth inhibition of human MDA-MB-468 cells by sulforhodamine B assay; format: functional
U-251 = test: Growth inhibition of human U251 cells by sulforhodamine B assay; format: functional
SW-620 = test: Growth inhibition of human SW620 cells by sulforhodamine B assay; format: functional
MCF7 = test: Growth inhibition of human MCF7 cells by sulforhodamine B assay; format: functional
NCI-H322M = test: Growth inhibition of human NCI-H322M cells by sulforhodamine B assay; format: functional
CCRF-CEM = test: Growth inhibition of human CCRF-CEM cells by sulforhodamine B assay; format: functional
[9] = Antitumor activity against human JeKo1 cells transplanted in NOD/SCID mouse assessed as tumor volume treated iv for 5 days relative to control; format: functional, JeKo-1
Procedure, shortened: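 Female NOD/SCID mice bearing JeKo-1 tumors transplanted day 1; IV dosing from day 4, daily for five days, at 5, 10, 25 or 50 mg/kg in 3.0% DMSO/6.5% Tween 80/5% glucose, 4 per group. Volume = (length × width²)/2, measured thrice weekly; T/C = median treated tumor volume ÷ median control volume.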

Mus musculus [10] = test: Toxicity in NOD/SCID mouse assessed as potassium level at 5 to 50 mg/kg, […]; format: organism-based; parameters: dose 5-50 mg/kg, route oral; settings: in vivo, po, 120 h
UACC-62 = test: Growth inhibition of human UACC62 cells by sulforhodamine B assay; format: functional
PC-3 = test: Growth inhibition of human PC3 cells by sulforhodamine B assay; format: functional
Mus musculus [11] = test: Toxicity in NOD/SCID mouse assessed as calcium level at 5 to 50 mg/kg, iv and po for 5 days; format: organism-based; parameters: dose 5-50 mg/kg, route oral; settings: in vivo, 120 h
[12] = Cytotoxicity against human Rh30 cells after 72 hrs by XTT assay; format: functional, cell-based; settings: SJRH30, 72 h; procedure, shortened: as §1
RXF 393 = test: Growth inhibition of human RXF393 cells by sulforhodamine B assay; format: functional
SNB-75 = test: Growth inhibition of human SNB75 cells by sulforhodamine B assay; format: functional
KM12 = test: Growth inhibition of human KM12 cells by sulforhodamine B assay; format: functional
SF-268 = test: Growth inhibition of human SF268 cells by sulforhodamine B assay; format: functional
MV4-11 = test: Cytotoxicity against human MV4-11 cells after 72 hrs by XTT assay; format: functional, cell-based; settings: MV4-11, 72 h; procedure, shortened: as §1
PANC-1 = test: Cytotoxicity against human PANC1 cells after 72 hrs by XTT assay; format: functional, cell-based; settings: PANC-1, 72 h; procedure, shortened: as §1
[13] = read-out: Log10GI50 (converted)
[14] = read-out: Log10LC50 (converted)

Work on CC(/C=C/[C@@H]1C[C@]2(CO2)CC(C)(C)O1)=C\C[C@H]1CC[C@@H](NC(=O)/C=C\[C@H](C)OC(=O)C(C)C)CC1 yielded a GI50 (K562; [13]) of 0.0457 µM, a CC50 (K562; [14]) of over 100 µM and a TGI (K562; read-out: Log10TGI (converted)) of over 100 µM. The IC50 (SK-MEL-2) was 0.29 µM, the IC50 [1] was 2.79 µM and the Activity (Mus musculus [2]) was “Non-toxic”. For the same molecule, the GI50 (IGROV-1; [13]) was 0.851 µM, the CC50 (IGROV-1; [14]) was over 100 µM and the TGI (IGROV-1; read-out: Log10TGI (converted)) was over 100 µM. It also gave a GI50 (NCI/ADR-RES; [13]) of 0.501 µM, a CC50 (NCI/ADR-RES; [14]) of over 100 µM and a TGI (NCI/ADR-RES; read-out: Log10TGI (converted)) of over 100 µM. The Activity (Mus musculus [3]) was “Non-toxic”, the GI50 (MOLT-4; [13]) was 0.0479 µM and the CC50 (MOLT-4; [14]) was over 100 µM. The TGI (MOLT-4; read-out: Log10TGI (converted)) was 5.62 µM, the IC50 [4] was 0.23 µM and the GI50 (HCT-116; [13]) was 0.0708 µM. For the same molecule, the CC50 (HCT-116; [14]) was over 100 µM, the TGI (HCT-116; read-out: Log10TGI (converted)) was over 100 µM and the Activity (Mus musculus [5]) was “Non-toxic”. The GI50 (ACHN; [13]) was 0.537 µM, the CC50 (ACHN; [14]) was over 100 µM and the TGI (ACHN; read-out: Log10TGI (converted)) was 75.9 µM. The Activity (Mus musculus [6]) was “Non-toxic”, the GI50 (A498; [13]) was 3.39 µM and the CC50 (A498; [14]) was over 100 µM. The TGI (A498; read-out: Log10TGI (converted)) was 74.1 µM, the Activity (Mus musculus [7]) was “Non-toxic” and the Activity (Mus musculus [8]) was “Non-toxic”. The GI50 (TK-10; [13]) was 0.457 µM, the CC50 (TK-10; [14]) was over 100 µM and the TGI (TK-10; read-out: Log10TGI (converted)) was 7.94 µM. It also gave a GI50 (OVCAR-8; [13]) of 0.24 µM, a CC50 (OVCAR-8; [14]) of over 100 µM and a TGI (OVCAR-8; read-out: Log10TGI (converted)) of over 100 µM. For the same molecule, the IC50 (MIA PaCa-2) was 1.2 µM, the GI50 (MDA-MB-468; [13]) was 0.741 µM and the CC50 (MDA-MB-468; [14]) was over 100 µM. It also gave a TGI (MDA-MB-468; read-out: Log10TGI (converted)) of 39.8 µM, a GI50 (U-251; [13]) of 0.363 µM and a CC50 (U-251; [14]) of over 100 µM. It also gave a TGI (U-251; read-out: Log10TGI (converted)) of over 100 µM, a GI50 (SW-620; [13]) of 0.0813 µM and a CC50 (SW-620; [14]) of over 100 µM. The TGI (SW-620; read-out: Log10TGI (converted)) was 12.9 µM, the GI50 (MCF7; [13]) was 0.0251 µM and the CC50 (MCF7; [14]) was over 100 µM. The TGI (MCF7; read-out: Log10TGI (converted)) was 13.8 µM, the GI50 (NCI-H322M; [13]) was 2 µM and the CC50 (NCI-H322M; [14]) was over 100 µM. It also gave a TGI (NCI-H322M; read-out: Log10TGI (converted)) of 22.4 µM, a GI50 (CCRF-CEM; [13]) of 0.0479 µM and a CC50 (CCRF-CEM; [14]) of over 100 µM. The TGI (CCRF-CEM; read-out: Log10TGI (converted)) was over 100 µM, the T/C [9] was “<=42%” and the Activity (Mus musculus [10]) was “Non-toxic”. It also gave a GI50 (UACC-62; [13]) of 0.513 µM, a CC50 (UACC-62; [14]) of 46.8 µM and a TGI (UACC-62; read-out: Log10TGI (converted)) of 4.68 µM. The GI50 (PC-3; [13]) was 0.479 µM, the CC50 (PC-3; [14]) was over 100 µM and the TGI (PC-3; read-out: Log10TGI (converted)) was 38 µM. For the same molecule, the Activity (Mus musculus [11]) was “Non-toxic”, the IC50 [12] was 0.69 µM and the GI50 (RXF 393; [13]) was 0.229 µM. For the same molecule, the CC50 (RXF 393; [14]) was over 100 µM, the TGI (RXF 393; read-out: Log10TGI (converted)) was 1.82 µM and the GI50 (SNB-75; [13]) was 5.37 µM. For the same molecule, the CC50 (SNB-75; [14]) was over 100 µM, the TGI (SNB-75; read-out: Log10TGI (converted)) was over 100 µM and the GI50 (KM12; [13]) was 0.309 µM. The CC50 (KM12; [14]) was over 100 µM, the TGI (KM12; read-out: Log10TGI (converted)) was over 100 µM and the GI50 (SF-268; [13]) was 0.263 µM. It also gave a CC50 (SF-268; [14]) of over 100 µM, a TGI (SF-268; read-out: Log10TGI (converted)) of over 100 µM and an IC50 (MV4-11) of 0.3 µM. For the same molecule, the IC50 (PANC-1) was 3.87 µM.
